{
  "source": "paper PMC9283735",
  "about": "(Clinical and Translational Science, 2022)",
  "key": {"[1]": {"settings": "rats; cited from earlier work"}, "healthy adult subjects [2]": {"test_system": "healthy adult subjects", "assay": "Solicited local reactogenicity symptoms", "assay_type": "in vivo, human", "settings": "1 mg or 10 mg single s.c. dose", "summary_of_the_method": "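The injection site was evaluated from dosing to day 30: in-unit confinement for 7 days, then follow-up on days 14, 21 and 30 (±1 day). Solicited local symptoms were pain, tenderness, pruritus, ecchymosis, induration/swelling, erythema, nodule and ulceration, each graded mild (1), moderate (2) or severe (3). Subjects were randomized 3:1 to test compound or 5% dextrose placebo. Proportions carry Wilson-score 95% CIs.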"}, "[3]": {"settings": "monkeys; cited from earlier work"}, "healthy adult subjects [4]": {"test_system": "healthy adult subjects", "assay_type": "in vivo, human", "summary_of_the_method": "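Unsolicited AEs (volunteered, not pre-specified) were recorded from dosing to final follow-up (day 30), graded 1–3, judged related or unrelated by the study physician, and coded with MedDRA 23.1. Clinical evaluation included ECGs, physical examinations and vital signs on select days. Laboratory tests covered hematology, coagulation, blood chemistry and dipstick urinalysis, run on samples taken after a fast of at least 8 h.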"}, "[5]": {"settings": "single i.v. doses of 50, 100, 200 and 400 mg, human plasma; cited from earlier work"}, "[6]": {"assay": "Plasma pharmacokinetics after a single s.c. dose", "assay_type": "in vivo, human", "settings": "10 mg single s.c. dose, healthy adults; for AUC(0-t): AUC0-last; for AUC(0-t) / Tmax: N = 6; for Tmax: T max", "summary_of_the_method": "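Healthy adults aged 18–45 y were randomized 3:1 to a single s.c. injection of the test compound (100 mg/ml formulation with mannitol) or placebo (5% dextrose). Parameters came from noncompartmental analysis (Lambda Z: adjusted r² ≥0.90, span ≥2.0 half-lives, ≥2 points after Tmax).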"}, "[7]": {"settings": "cohort 1 (1 mg s.c.), of 3 who received rezafungin"}, "[8]": {"settings": "cohort 2 (10 mg s.c.), of 6 who received rezafungin"}, "[9]": {"settings": "human, plasma, sc, 10 mg, geometric mean, NCA"}, "[10]": {"settings": "human, plasma, sc, 10 mg, median, NCA"}},
  "note": "Where two headings read alike, the source gives them in different places. *1 amine or outer side, *2 acyl side, *3 side chain or, on linkers, in order; H or OH if unused. Where a SMILES comes first, the peptide text is derived from it. Bridges are numbered along the chain shown (N, C = ends). [ ]: non-standard residue; d: D form. The star is where a group is joined. Orn(4R-OH,5R-OCH2CH2NMe3+) = C[N+](C)(C)CCO[C@@H](N[*:3])[C@H](O)C[C@H](N[*:1])C(=O)[*:2]; pTerphenylCO(4''-OnC5H11) = CCCCCOc1ccc(-c2ccc(-c3ccc(C(=O)*)cc3)cc2)cc1; hTyr(3S-OH,4S-OH) = N[C@H](C(=O)O)[C@H](O)[C@@H](O)c1ccc(O)cc1; Pro(3S-OH,4S-Me) = C[C@H]1CN[C@H](C(=O)O)[C@H]1O; Hyp = O=C(O)[C@@H]1C[C@@H](O)CN1",
  "data": [
    {"molecule": "CCCCCOc1ccc(-c2ccc(-c3ccc(C(=O)N[C@H]4C[C@@H](O)[C@@H](OCC[N+](C)(C)C)NC(=O)[C@@H]5[C@@H](O)[C@@H](C)CN5C(=O)[C@H]([C@@H](C)O)NC(=O)[C@H]([C@H](O)[C@@H](O)c5ccc(O)cc5)NC(=O)[C@@H]5C[C@@H](O)CN5C(=O)[C@H]([C@@H](C)O)NC4=O)cc3)cc2)cc1", "note": "[rezafungin] ({pTerphenylCO(4''-OnC5H11)}-[Orn(4R-OH,5R-OCH2CH2NMe3+)]T[Hyp][hTyr(3S-OH,4S-OH)]T[Pro(3S-OH,4S-Me)]; lactam 1-C)", "values": [
      {"measurement": "bioavailability of s.c. formulation", "setting": "[1]", "value": "≤ 80", "unit": "%"},
      {"measurement": "intensity of solicited reactogenicity symptoms", "setting": "healthy adult subjects [2]", "value": "mild to moderate"},
      {"measurement": "bioavailability of s.c. formulation", "setting": "[3]", "value": "≤ 80", "unit": "%"},
      {"measurement": "severe bradycardia, subjects", "setting": "healthy adult subjects [4]; cohort 1 (1 mg s.c.), asymptomatic, determined not rezafungin-related", "value": "single subject"},
      {"measurement": "sinus bradycardia (unsolicited AE), % of subjects", "setting": "healthy adult subjects [4]; [7]", "value": 67, "unit": "%"},
      {"measurement": "sinus bradycardia (unsolicited AE), subjects", "setting": "healthy adult subjects [4]; [7]", "value": 2},
      {"measurement": "unsolicited AEs deemed related to rezafungin, number of subjects", "setting": "healthy adult subjects [4]; cohort 2 (10 mg s.c.)", "value": "three"},
      {"measurement": "unsolicited AEs deemed related to rezafungin, number of AEs", "setting": "healthy adult subjects [4]; cohort 2 (10 mg s.c.), all mild", "value": "Five"},
      {"measurement": "increased alanine aminotransferase (unsolicited AE), % of subjects", "setting": "healthy adult subjects [4]; [8]", "value": 33, "unit": "%"},
      {"measurement": "increased alanine aminotransferase (unsolicited AE), subjects", "setting": "healthy adult subjects [4]; [8]", "value": 2},
      {"measurement": "T max after start of infusion", "setting": "[5]", "value": "~ 1 h"},
      {"measurement": "Total body clearance", "setting": "[5]", "value": "~ 0.2 L/h"},
      {"measurement": "exposure period", "setting": "[6]", "value": "~1", "unit": "month"},
      {"measurement": "t 1/2, geometric mean", "setting": "[6]; plasma, NCA, geometric mean, N = 5", "value": 186.2, "unit": "h"},
      {"measurement": "AUC0-inf, maximum", "setting": "[6]; plasma, NCA, maximum, N = 5", "value": "53,200 ng*h/ml"},
      {"measurement": "CL/F, maximum", "setting": "[6]; plasma, NCA, maximum, N = 5", "value": 0.344, "unit": "L/h"},
      {"measurement": "V z/F, maximum", "setting": "[6]; plasma, NCA, maximum, N = 5", "value": 95.6, "unit": "L"},
      {"measurement": "t 1/2, maximum", "setting": "[6]; plasma, NCA, maximum, N = 5", "value": 219, "unit": "h"},
      {"measurement": "CL/F, minimum", "setting": "[6]; plasma, NCA, minimum, N = 5", "value": 0.188, "unit": "L/h"},
      {"measurement": "V z/F, minimum", "setting": "[6]; plasma, NCA, minimum, N = 5", "value": 38.0, "unit": "L"},
      {"measurement": "t 1/2, minimum", "setting": "[6]; plasma, NCA, minimum, N = 5", "value": 140, "unit": "h"},
      {"measurement": "AUC(0-t)", "setting": "[6]; [9]", "value": 32800, "unit": "ng·h/mL"},
      {"measurement": "AUC(0-t)", "setting": "[6]; [10]", "value": 32000, "unit": "ng·h/mL"},
      {"measurement": "CL/F", "setting": "[6]; human, plasma, sc, 10 mg, CL/F (apparent clearance), mean, NCA, N = 5", "value": 4.35, "unit": "mL/min"},
      {"measurement": "CL/F", "setting": "[6]; human, plasma, sc, 10 mg, CL/F, geometric mean, NCA, N = 5", "value": 4.25, "unit": "mL/min"},
      {"measurement": "CL/F", "setting": "[6]; human, plasma, sc, 10 mg, CL/F, median, NCA, N = 5", "value": 4.5, "unit": "mL/min"},
      {"measurement": "Tmax", "setting": "[6]; [9]", "value": 112, "unit": "h"},
      {"measurement": "Tmax", "setting": "[6]; human, plasma, sc, 10 mg, mean, NCA", "value": 120, "unit": "h"},
      {"measurement": "Tmax", "setting": "[6]; [10]", "value": 144, "unit": "h"},
      {"measurement": "half-life", "setting": "[6]; human, plasma, sc, 10 mg, t 1/2, median, NCA, median, N = 5", "value": 193, "unit": "h"}
    ]}
  ]
}
